Results: ChEMBL document CHEMBL1129264, “Mercaptoacyl dipeptides as orally active dual inhibitors of angiotensin-converting enzyme and neutral endopeptidase” (1996)

Assays:
[1] = molecular target: T1, Angiotensin-converting enzyme (Rattus norvegicus) (UniProt P47820); experiment: Compound was tested for plasma inhibition of Angiotensin I converting enzyme activity in the conscious rat. Expressed as Inhibition of AI pressor response at 6 hr at a dose of 13.7 mg/kg po; type: organism-based; parameters: dose 13.7 mg/kg
T1 sequence (whole entry): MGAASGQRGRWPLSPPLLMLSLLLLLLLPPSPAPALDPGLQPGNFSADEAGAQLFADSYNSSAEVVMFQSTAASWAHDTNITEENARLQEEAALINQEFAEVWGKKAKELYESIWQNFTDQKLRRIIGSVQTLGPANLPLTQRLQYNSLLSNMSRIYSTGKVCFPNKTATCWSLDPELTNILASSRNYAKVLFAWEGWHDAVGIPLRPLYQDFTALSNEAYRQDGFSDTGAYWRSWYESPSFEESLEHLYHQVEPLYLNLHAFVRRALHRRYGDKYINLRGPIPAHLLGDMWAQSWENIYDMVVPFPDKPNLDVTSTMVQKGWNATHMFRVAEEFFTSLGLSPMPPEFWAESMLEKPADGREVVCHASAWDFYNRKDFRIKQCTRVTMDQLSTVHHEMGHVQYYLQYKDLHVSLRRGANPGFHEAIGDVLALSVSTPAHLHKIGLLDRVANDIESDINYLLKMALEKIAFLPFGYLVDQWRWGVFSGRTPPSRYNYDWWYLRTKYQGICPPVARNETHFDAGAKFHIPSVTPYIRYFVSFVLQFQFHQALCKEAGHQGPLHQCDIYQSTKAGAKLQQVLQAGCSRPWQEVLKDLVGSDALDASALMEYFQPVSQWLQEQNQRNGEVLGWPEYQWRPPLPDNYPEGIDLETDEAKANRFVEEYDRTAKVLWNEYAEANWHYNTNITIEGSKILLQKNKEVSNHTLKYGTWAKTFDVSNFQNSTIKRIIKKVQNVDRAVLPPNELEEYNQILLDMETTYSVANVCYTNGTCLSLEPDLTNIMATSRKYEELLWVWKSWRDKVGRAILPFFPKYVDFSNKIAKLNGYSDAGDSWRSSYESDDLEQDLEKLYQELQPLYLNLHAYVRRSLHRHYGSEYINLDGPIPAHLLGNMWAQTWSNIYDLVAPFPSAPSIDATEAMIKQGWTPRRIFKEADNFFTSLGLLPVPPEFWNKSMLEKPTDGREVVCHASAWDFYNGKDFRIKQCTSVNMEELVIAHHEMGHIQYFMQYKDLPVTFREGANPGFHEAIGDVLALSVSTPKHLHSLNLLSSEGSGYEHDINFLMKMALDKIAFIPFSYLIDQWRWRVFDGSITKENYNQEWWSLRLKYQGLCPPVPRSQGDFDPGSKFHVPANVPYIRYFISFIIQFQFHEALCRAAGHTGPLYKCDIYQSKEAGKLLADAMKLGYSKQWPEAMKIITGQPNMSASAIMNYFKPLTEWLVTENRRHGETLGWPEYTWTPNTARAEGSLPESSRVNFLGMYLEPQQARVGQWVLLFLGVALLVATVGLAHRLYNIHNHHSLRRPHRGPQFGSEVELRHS
Method in brief: (§1)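 Male conscious normotensive Sprague-Dawley rats (275-390 g), prepared under methohexital sodium (75 mg/kg ip) with femoral arterial and venous catheters. The next day, pressor responses to three angiotensin-I challenges (300 ng/kg iv) were recorded. Compound was then given orally and angiotensin-I challenges were repeated at set times. Percent inhibition is relative to the mean of the three baseline responses.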

[2] = molecular target: T1, Angiotensin-converting enzyme (Rattus norvegicus); experiment: Compound was tested for plasma inhibition of Angiotensin I converting enzyme activity in the conscious rat. Expressed as Inhibition of AI pressor response at 2 hr at a dose of 13.7 mg/kg po; type: organism-based; parameters: dose 13.7 mg/kg
Method in brief: (§2)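 Male conscious normotensive Sprague-Dawley rats (275-390 g), given femoral arterial and venous catheters under methohexital sodium (75 mg/kg ip) anesthesia. Next day, pressor responses to three angiotensin-I challenges (300 ng/kg iv) recorded by direct arterial pressure. Compound then dosed orally, and AI challenge repeated at set times. Each post-dose response compared with the mean of the three baseline responses, giving % inhibition.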

[3] = molecular target: T1, Angiotensin-converting enzyme (Rattus norvegicus); experiment: Compound was tested for plasma inhibition of Angiotensin I converting enzyme activity in the conscious rat. Expressed as Inhibition of AI pressor response at 4 hr at a dose of 13.7 mg/kg po; type: organism-based; parameters: dose 13.7 mg/kg; method in brief: as §1
[4] = test system: Rattus norvegicus; experiment: Plasma ANF Concentration in the Conscious Rat at a dose of 13.7(po)mg/kg at 4 h; type: functional
Method in brief: (§3)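 Male Sprague-Dawley rats (275-390 g), catheterized in femoral artery and vein under ketamine (150 mg/kg)/acepromazine, tethered and recovered 24 h, studied conscious. Continuous iv rat ANF(99-126) infusion at 450 ng/kg/min for 5 h; baseline blood at 60 min, then oral dosing, sampling at 30-240 min.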

[5] = test system: Rattus norvegicus; experiment: Plasma ANF Concentration in the Conscious Rat at a dose of 13.7(po)mg/kg at 1 h; type: functional; method in brief: as §3
[6] = test system: Rattus norvegicus; experiment: Plasma ANF Concentration in the Conscious Rat at a dose of 13.7(po)mg/kg at 0.5 h; type: functional; method in brief: as §3
[7] = molecular target: T1, Angiotensin-converting enzyme (Rattus norvegicus); experiment: Compound was tested for plasma inhibition of Angiotensin I converting enzyme activity in the conscious rat. Expressed as Inhibition of AI pressor response at 1 hr at a dose of 13.7 mg/kg po; type: organism-based; parameters: dose 13.7 mg/kg; method in brief: as §2
[8] = test system: Rattus norvegicus; experiment: Plasma ANF Concentration in the Conscious Rat at a dose of 13.7(po)mg/kg at 2 h; type: functional; method in brief: as §3
[9] = molecular target: T1, Angiotensin-converting enzyme (Rattus norvegicus); experiment: Compound was tested for plasma inhibition of Angiotensin I converting enzyme activity in the conscious rat. Expressed as Inhibition of AI pressor response at 6 hr at a dose of 12.4 mg/kg po; type: organism-based; parameters: dose 12.4 mg/kg; method in brief: as §1
[10] = molecular target: T1, Angiotensin-converting enzyme (Rattus norvegicus); experiment: Compound was tested for plasma inhibition of Angiotensin I converting enzyme activity in the conscious rat. Expressed as Inhibition of AI pressor response at 2 hr at a dose of 12.4 mg/kg po; type: organism-based; parameters: dose 12.4 mg/kg; method in brief: as §2
[11] = test system: Rattus norvegicus; experiment: Plasma ANF Concentration in the Conscious Rat at a dose of 12.4 (p.o.) mg/kg at 2 h; type: functional
Method in brief: (§4)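 Male Sprague-Dawley rats (275-390 g) received femoral artery and vein catheters under ketamine (150 mg/kg)/acepromazine and recovered for 24 h, tethered, before study conscious. ratANF(99-126) was infused at 450 ng/kg/min iv for 5 h. Baseline blood was drawn at 60 min into the infusion, then compound was given po.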

[12] = molecular target: T1, Angiotensin-converting enzyme (Rattus norvegicus); experiment: Compound was tested for plasma inhibition of Angiotensin I converting enzyme activity in the conscious rat. Expressed as Inhibition of AI pressor response at 4 hr at a dose of 12.4 mg/kg po; type: organism-based; parameters: dose 12.4 mg/kg; method in brief: as §2
[13] = test system: Rattus norvegicus; experiment: Plasma ANF Concentration in the Conscious Rat at a dose of 12.4 (p.o.) mg/kg at 4 h; type: functional; method in brief: as §4
[14] = test system: Rattus norvegicus; experiment: Plasma ANF Concentration in the Conscious Rat at a dose of 12.4 (p.o.) mg/kg at 1 h; type: functional; method in brief: as §4
[15] = molecular target: T1, Angiotensin-converting enzyme (Rattus norvegicus); experiment: Compound was tested for plasma inhibition of Angiotensin I converting enzyme activity in the conscious rat. Expressed as Inhibition of AI pressor response at 1 hr at a dose of 12.4 mg/kg po; type: organism-based; parameters: dose 12.4 mg/kg; method in brief: as §2
[16] = test system: Rattus norvegicus; experiment: Plasma ANF Concentration in the Conscious Rat at a dose of 12.4 (p.o.) mg/kg at 0.5 h; type: functional; method in brief: as §4
[17] = test system: Rattus norvegicus; experiment: Plasma ANF Concentration in the Conscious Rat at a dose of 12.7(po)mg/kg at 4 h; type: functional; method in brief: as §4
[18] = test system: Rattus norvegicus; experiment: Plasma ANF Concentration in the Conscious Rat at a dose of 12.7(po)mg/kg at 0.5 h; type: functional; method in brief: as §4
[19] = test system: Rattus norvegicus; experiment: Plasma ANF Concentration in the Conscious Rat at a dose of […]; type: functional; details: in the assay text read “12.7(po)mg/kg” for “12.4(po)mg/kg”; method in brief: as §4
[20] = test system: Rattus norvegicus; experiment: Plasma ANF Concentration in the Conscious Rat at a dose of 12.7(po)mg/kg at 1 h; type: functional; method in brief: as §4
[21] = molecular target: T1, Angiotensin-converting enzyme (Rattus norvegicus); experiment: Compound was tested for plasma inhibition of Angiotensin I converting enzyme activity in the conscious rat. Expressed as Inhibition of AI pressor response at 4 hr at a dose of 12.7 mg/kg po; type: organism-based; parameters: dose 12.7 mg/kg; method in brief: as §2
[22] = molecular target: T1, Angiotensin-converting enzyme (Rattus norvegicus); experiment: Compound was tested for plasma inhibition of Angiotensin I converting enzyme activity in the conscious rat. Expressed as Inhibition of AI pressor response at 1 hr at a dose of 12.7 mg/kg po; type: organism-based; parameters: dose 12.7 mg/kg; method in brief: as §2
[23] = molecular target: T1, Angiotensin-converting enzyme (Rattus norvegicus); experiment: Compound was tested for plasma inhibition of Angiotensin I converting enzyme activity in the conscious rat. Expressed as Inhibition of AI pressor response at 2 hr at a dose of 12.7 mg/kg po; type: organism-based; parameters: dose 12.7 mg/kg; method in brief: as §2
[24] = molecular target: T1, Angiotensin-converting enzyme (Rattus norvegicus); experiment: Compound was tested for plasma inhibition of Angiotensin I converting enzyme activity in the conscious rat. Expressed as Inhibition of AI pressor response at 6 hr at a dose of 12.7 mg/kg po; type: organism-based; parameters: dose 12.7 mg/kg; method in brief: as §1

CCN(CC)C(=O)COC(=O)[C@H](Cc1ccc(OC)cc1)NC(=O)C1(NC(=O)[C@H](SC(C)=O)C(C)C)CCCC1
inhibition [1]: 64% | inhibition [2]: 86% | inhibition [3]: 73% | Control [4]: 264% | Control [5]: 187% | Control [6]: 159% | inhibition [7]: 88% | Control [8]: 215%

CCCCOC(=O)[C@H](Cc1ccc(O)cc1)NC(=O)C1(NC(=O)[C@H](SC(C)=O)C(C)C)CCCC1
inhibition [9]: 72% | inhibition [10]: 78% | Control [11]: 178% | inhibition [12]: 70% | Control [13]: 185% | Control [14]: 133% | inhibition [15]: 76% | Control [16]: 131%

CC(=O)S[C@@H](C(=O)NC1(C(=O)N[C@@H](Cc2ccc(O)cc2)C(=O)OCCC(C)C)CCCC1)C(C)C
Control [17]: 251% | Control [18]: 178% | Control [19]: 236% | Control [20]: 235% | inhibition [21]: 77% | inhibition [22]: 83% | inhibition [23]: 77% | inhibition [24]: 60%
